Data on 41 compounds can be found in ChEMBL document CHEMBL4138318, “Discovery of 5-Cyano-6-phenylpyrimidin Derivatives Containing an Acylurea Moiety as Orally Bioavailable Reversal Agents against P-Glycoprotein-Mediated Mutidrug Resistance” (J Med Chem, 2018).

Data set [1] has as its target ATP-dependent translocase ABCB1 (Homo sapiens, UniProt P08183). Description: Inhibition of ABCB1 in human SW620/AD300 cells assessed as potentiation of paclitaxel-induced cytotoxicity by measuring fold reduction in paclitaxel IC50 at 2 uM after 72 hrs by MTT assay relative to paclitaxel alone. Format: cell-based. A digest of the protocol:
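SW620/AD300 cells (~5×10^3/well) treated with graded paclitaxel with or without modulator (2 µM, or 0.5-2 µM in dose series; 0.1% DMSO solvent control) for 72 h; MTT (5 mg/mL stock) added 4 h, absorbance 490 nm. IC50 as mean ± SD of three independent runs; reversal fold = paclitaxel IC50 without/with modulator.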
In general terms: Tetrazolium dyes change colour on reduction, which living cells bring about.

The nature of data set [2]: Cytotoxicity against human SW620 cells assessed as survival at 2 uM after 72 hrs by MTT assay relative to control. Format: cell-based, SW-620. The note with it: read-out: Survival.
Data set [3] is described as follows: Cytotoxicity against human SW620/AD300 cells assessed as survival at 2 uM after 72 hrs by MTT assay relative to control. As to conditions: read-out: Survival. Format: cell-based.

ATP-dependent translocase ABCB1, sequence (P08183 whole entry): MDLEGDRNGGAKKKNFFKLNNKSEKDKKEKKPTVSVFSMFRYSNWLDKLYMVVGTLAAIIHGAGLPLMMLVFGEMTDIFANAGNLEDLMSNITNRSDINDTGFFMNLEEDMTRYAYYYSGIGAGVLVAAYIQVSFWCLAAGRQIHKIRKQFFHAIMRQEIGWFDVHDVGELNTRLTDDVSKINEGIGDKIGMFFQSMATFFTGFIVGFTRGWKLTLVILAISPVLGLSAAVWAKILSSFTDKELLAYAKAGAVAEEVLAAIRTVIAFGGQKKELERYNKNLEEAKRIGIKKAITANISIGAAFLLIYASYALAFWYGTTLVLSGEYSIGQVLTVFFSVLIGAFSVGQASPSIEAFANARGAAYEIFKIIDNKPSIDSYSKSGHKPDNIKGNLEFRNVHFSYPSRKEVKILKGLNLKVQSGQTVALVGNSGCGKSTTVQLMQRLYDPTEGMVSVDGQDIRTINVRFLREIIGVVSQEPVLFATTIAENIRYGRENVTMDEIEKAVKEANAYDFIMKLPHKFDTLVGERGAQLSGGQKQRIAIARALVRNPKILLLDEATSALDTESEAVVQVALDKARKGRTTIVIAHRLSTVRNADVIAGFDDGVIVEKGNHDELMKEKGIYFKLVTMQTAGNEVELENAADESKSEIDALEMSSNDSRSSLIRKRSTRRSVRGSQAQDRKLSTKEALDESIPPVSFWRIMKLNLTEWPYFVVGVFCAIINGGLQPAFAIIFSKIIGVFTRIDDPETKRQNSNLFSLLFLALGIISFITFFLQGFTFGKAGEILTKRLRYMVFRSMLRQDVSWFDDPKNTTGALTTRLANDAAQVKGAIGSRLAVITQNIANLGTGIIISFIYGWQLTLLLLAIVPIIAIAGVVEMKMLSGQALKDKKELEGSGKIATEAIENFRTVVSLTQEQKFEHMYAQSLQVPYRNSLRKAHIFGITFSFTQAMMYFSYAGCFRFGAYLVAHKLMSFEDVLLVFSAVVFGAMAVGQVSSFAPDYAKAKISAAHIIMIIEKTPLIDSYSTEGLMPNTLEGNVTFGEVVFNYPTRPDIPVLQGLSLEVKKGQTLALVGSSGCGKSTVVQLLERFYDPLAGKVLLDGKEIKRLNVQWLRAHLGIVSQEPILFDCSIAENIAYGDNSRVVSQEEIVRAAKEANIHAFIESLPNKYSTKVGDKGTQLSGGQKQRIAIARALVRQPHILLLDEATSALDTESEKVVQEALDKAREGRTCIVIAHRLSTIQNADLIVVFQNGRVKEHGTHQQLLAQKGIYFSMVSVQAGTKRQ

With `Cc1ccc(Nc2nc(SCc3cn(Cc4ccccc4Cl)nn3)nc(-c3ccc(Br)cc3)c2C#N)cc1`, the “fold change (FC)” value in data set [1] came out at 3.39.

As for `Cc1cccc(Nc2nc(SCC(=O)NC(=O)Nc3ccccn3)nc(-c3ccc(C(C)C)cc3)c2C#N)c1`, the viability at 72 h, 2 µM in data set [2] and in data set [3] was more than 90% throughout. For the same compound, the “fold change (FC)” value in data set [1] amounted to 2.62.

Consider `COc1cc(-c2nc(SCc3cn(Cc4ccccc4Cl)nn3)nc(Nc3ccc(C)cc3)c2C#N)cc(OC)c1OC`, for which the “fold change (FC)” value in data set [1] came to 27.54.

`COc1cc(-c2nc(SCC(=O)NC(=O)Nc3ccccc3)nc(Nc3ccc(F)cc3)c2C#N)cc(OC)c1OC`: the viability at 72 h, 2 µM in data set [2] and in data set [3] was more than 90% each time. For the same compound, the “fold change (FC)” value in data set [1] amounted to 25.37.

In the case of `COc1ccccc1Nc1nc(SCC(=O)NC(=O)Nc2ccccn2)nc(-c2ccc(F)c(F)c2)c1C#N`, the viability at 72 h, 2 µM in data set [2] and in data set [3] was more than 90% each time. For the same compound, in data set [1], the “fold change (FC)” value came to 13.42.

For `COc1ccccc1Nc1nc(SCc2cn(CC(=O)NC(=O)Nc3ccccn3)nn2)nc(-c2ccc(C(C)C)cc2)c1C#N`, the viability at 72 h, 2 µM in data set [2] and in data set [3] was more than 90% each time. The “fold change (FC)” value in data set [1] amounted to 10.18.

`CC(C)c1ccc(-c2nc(SCc3cn(CC(=O)NC(=O)Nc4ccccn4)nn3)nc(Nc3cccc([N+](=O)[O-])c3)c2C#N)cc1`: the viability at 72 h, 2 µM in data set [2] and in data set [3] was more than 90% each time. For the same compound, in data set [1], the “fold change (FC)” value came to 2.99.

`COc1ccccc1Nc1nc(SCC(=O)NC(=O)Nc2ccccn2)nc(-c2cc(OC)c(OC)c(OC)c2)c1C#N`: the viability at 72 h, 2 µM in data set [2] and in data set [3] was more than 90% in each case. For the same compound, the “fold change (FC)” value in data set [1] came out at 8.67.

With `COc1cc(-c2nc(SCC(=O)NC(=O)Nc3ccccn3)nc(Nc3cccc(C(F)(F)F)c3)c2C#N)cc(OC)c1OC`, the viability at 72 h, 2 µM in data set [2] and in data set [3] was more than 90% throughout. Also, in data set [1], the “fold change (FC)” value was 58.14.

On to `COc1cc(-c2nc(SCC(=O)NC(=O)Nc3ccccn3)nc(Nc3ccc(Cl)cc3)c2C#N)cc(OC)c1OC`, for which the viability at 72 h, 2 µM in data set [2] and in data set [3] was more than 90% in each case. The “fold change (FC)” value in data set [1] is 12.61.

As to `N#Cc1c(Nc2ccc(Cl)cc2)nc(SCC(=O)NC(=O)Nc2ccccn2)nc1-c1ccc(F)c(F)c1`, the viability at 72 h, 2 µM in data set [2] and in data set [3] was more than 90% throughout. The “fold change (FC)” value in data set [1] amounted to 3.5.

As to `COc1cc(-c2nc(SCC(=O)NC(=O)Nc3ccccn3)nc(Nc3ccccc3Cl)c2C#N)cc(OC)c1OC`, the viability at 72 h, 2 µM in data set [2] and in data set [3] was more than 90% throughout. Also, the “fold change (FC)” value in data set [1] came out at 38.05.

In the case of `COc1cc(-c2nc(SCC(=O)NC(=O)Nc3ccccn3)nc(Nc3ccc(C(F)(F)F)cc3)c2C#N)cc(OC)c1OC`, the viability at 72 h, 2 µM in data set [2] and in data set [3] was more than 90% in each case. Besides, the “fold change (FC)” value in data set [1] was 3.56.

Turning to `COc1cc(-c2nc(SCc3cn(CC(=O)NC(=O)Nc4ccccn4)nn3)nc(Nc3ccc(C)cc3)c2C#N)cc(OC)c1OC`, the viability at 72 h, 2 µM in data set [2] and in data set [3] was more than 90% in each case. Moreover, in data set [1], the “fold change (FC)” value amounted to 6.23.

On to `COc1cc(-c2nc(SCC(=O)NC(=O)Nc3ccccn3)nc(Nc3cccc([N+](=O)[O-])c3)c2C#N)cc(OC)c1OC`, for which the viability at 72 h, 2 µM in data set [2] and in data set [3] was more than 90% in each case. For the same compound, the “fold change (FC)” value in data set [1] amounted to 82.08.

For the compound `N#Cc1c(Nc2cccc(C(F)(F)F)c2)nc(SCC(=O)NC(=O)Nc2ccccn2)nc1-c1ccc(Cl)cc1`, the viability at 72 h, 2 µM in data set [2] and in data set [3] was more than 90% throughout. In data set [1], the “fold change (FC)” value was determined as 2.86.

Take `COc1cc(-c2nc(SCc3ccccc3)nc(Nc3ccc(Cl)cc3)c2C#N)cc(OC)c1OC`: the viability at 72 h, 2 µM in data set [2] and in data set [3] was more than 90% throughout. The “fold change (FC)” value in data set [1] stood at 1.24.

Turning to `CC(C)c1ccc(-c2nc(SCc3cn(CC(=O)NC(=O)Nc4ccccn4)nn3)nc(Nc3ccccc3O)c2C#N)cc1`, the viability at 72 h, 2 µM in data set [2] and in data set [3] was more than 90% each time. In addition, the “fold change (FC)” value in data set [1] is 13.64.

Consider `COc1cc(-c2nc(SCC(=O)NC(=O)Nc3ccccc3)nc(Nc3ccc(C(C)C)cc3)c2C#N)cc(OC)c1OC`, for which the viability at 72 h, 2 µM in data set [2] and in data set [3] was more than 90% in each case. The “fold change (FC)” value in data set [1] worked out at 25.07.

On to `COc1cc(-c2nc(SCc3cn(CC(=O)NC(=O)Nc4ccccn4)nn3)nc(Nc3ccc(Cl)cc3)c2C#N)cc(OC)c1OC`, for which the viability at 72 h, 2 µM in data set [2] and in data set [3] was more than 90% throughout. Also, in data set [1], the “fold change (FC)” value came to 1.71.

On to `COc1cc(-c2nc(SCc3cn(CC(=O)NC(=O)Nc4ccccn4)nn3)nc(Nc3ccc(C(C)C)cc3)c2C#N)cc(OC)c1OC`, for which the viability at 72 h, 2 µM in data set [2] and in data set [3] was more than 90% each time. In addition, the “fold change (FC)” value in data set [1] was 13.16.

Regarding `Cc1ccc(Nc2nc(SCC(=O)NC(=O)Nc3ccccn3)nc(-c3ccccc3)c2C#N)cc1`, the viability at 72 h, 2 µM in data set [2] and in data set [3] was more than 90% in each case. The “fold change (FC)” value in data set [1] amounted to 1.67.

For the compound `Cc1ccc(Nc2nc(SCc3cn(Cc4ccccc4Cl)nn3)nc(-c3ccc(C)cc3)c2C#N)cc1`, the “fold change (FC)” value in data set [1] worked out at 21.69.

For `CC(C)c1ccc(-c2nc(SCc3cn(CC(=O)NC(=O)Nc4ccccn4)nn3)nc(Nc3ccccc3F)c2C#N)cc1`, the viability at 72 h, 2 µM in data set [2] and in data set [3] was more than 90% throughout. Also, the “fold change (FC)” value in data set [1] was found to be 2.74.

`CC(C)c1ccc(-c2nc(SCc3cn(CC(=O)NC(=O)Nc4ccccn4)nn3)nc(Nc3ccc(F)cc3)c2C#N)cc1`: the viability at 72 h, 2 µM in data set [2] and in data set [3] was more than 90% throughout. In addition, the “fold change (FC)” value in data set [1] is 2.11.

Consider `COc1cc(-c2nc(SCc3ccccc3)nc(Nc3cccc(Cl)c3)c2C#N)cc(OC)c1OC`, for which the viability at 72 h, 2 µM in data set [2] and in data set [3] was more than 90% in each case. Further, in data set [1], the “fold change (FC)” value is 1.05.

For `COc1cc(-c2nc(SCC(=O)Nc3ccccn3)nc(Nc3cccc(Cl)c3)c2C#N)cc(OC)c1OC`, the viability at 72 h, 2 µM in data set [2] and in data set [3] was more than 90% throughout. Further, the “fold change (FC)” value in data set [1] was found to be 5.51.

As for `COc1ccc(Nc2nc(SCc3cn(CC(=O)NC(=O)Nc4ccccn4)nn3)nc(-c3ccc(C(C)C)cc3)c2C#N)cc1`, the viability at 72 h, 2 µM in data set [2] and in data set [3] was more than 90% in each case. Besides, the “fold change (FC)” value in data set [1] was 6.3.

As to `CC(C)c1ccc(Nc2nc(SCc3cn(CC(=O)NC(=O)Nc4ccccn4)nn3)nc(-c3ccc(C(C)C)cc3)c2C#N)cc1`, the viability at 72 h, 2 µM in data set [2] and in data set [3] was more than 90% throughout. Further, the “fold change (FC)” value in data set [1] is 9.49.

Regarding `N#Cc1c(Nc2ccc(Cl)cc2)nc(SCC(=O)NC(=O)Nc2ccccn2)nc1-c1ccc(Cl)cc1`, the viability at 72 h, 2 µM in data set [2] and in data set [3] was more than 90% throughout. For the same compound, in data set [1], the “fold change (FC)” value stood at 2.32.

Turning to `Cc1ccc(Nc2nc(SCc3cn(CC(=O)NC(=O)Nc4ccccn4)nn3)nc(-c3ccc(C(C)C)cc3)c2C#N)cc1`, the viability at 72 h, 2 µM in data set [2] and in data set [3] was more than 90% in each case. The “fold change (FC)” value in data set [1] is recorded as 6.86.

As for `Cc1ccc(-c2nc(SCc3cn(CC(=O)NC(=O)Nc4ccccn4)nn3)nc(Nc3ccc(C(C)C)cc3)c2C#N)cc1`, the viability at 72 h, 2 µM in data set [2] and in data set [3] was more than 90% each time. In data set [1], the “fold change (FC)” value was 1.18.

Turning to `COc1ccccc1Nc1nc(SCC(=O)NC(=O)Nc2ccccc2)nc(-c2cc(OC)c(OC)c(OC)c2)c1C#N`, the viability at 72 h, 2 µM in data set [2] and in data set [3] was more than 90% each time. For the same compound, the “fold change (FC)” value in data set [1] amounted to 3.66.

Regarding `COc1cc(-c2nc(SCC(=O)NC(=O)Nc3ccccc3)nc(Nc3cccc([N+](=O)[O-])c3)c2C#N)cc(OC)c1OC`, the viability at 72 h, 2 µM in data set [2] and in data set [3] was more than 90% each time. Moreover, the “fold change (FC)” value in data set [1] is given as 21.04.

Take `Cc1ccc(Nc2nc(SCc3cn(CC(=O)NC(=O)Nc4ccccn4)nn3)nc(-c3ccc(Br)cc3)c2C#N)cc1`: the viability at 72 h, 2 µM in data set [2] and in data set [3] was more than 90% in each case. In addition, the “fold change (FC)” value in data set [1] was found to be 1.41.

As to `COc1cc(-c2nc(SCc3cn(CC(=O)NC(=O)Nc4ccccn4)nn3)nc(Nc3cccc(C(F)(F)F)c3)c2C#N)cc(OC)c1OC`, the viability at 72 h, 2 µM in data set [2] and in data set [3] was more than 90% in each case. Moreover, the “fold change (FC)” value in data set [1] is recorded as 1.35.

As to `CC(C)c1ccc(-c2nc(SCC(=O)NC(=O)Nc3ccccn3)nc(Nc3cccc(C(F)(F)F)c3)c2C#N)cc1`, the viability at 72 h, 2 µM in data set [2] and in data set [3] was more than 90% each time. Also, the “fold change (FC)” value in data set [1] is 37.04.

As to `N#Cc1c(Nc2cccc(C(F)(F)F)c2)nc(SCC(=O)NC(=O)Nc2ccccn2)nc1-c1ccc(F)c(F)c1`, the viability at 72 h, 2 µM in data set [2] and in data set [3] was more than 90% each time. In data set [1], the “fold change (FC)” value was 3.11.

On to `Cc1ccccc1Nc1nc(SCc2cn(CC(=O)NC(=O)Nc3ccccn3)nn2)nc(-c2ccc(C(C)C)cc2)c1C#N`, for which the viability at 72 h, 2 µM in data set [2] and in data set [3] was more than 90% each time. The “fold change (FC)” value in data set [1] is 4.69.

Turning to `Cc1ccc(Nc2nc(SCc3cn(Cc4ccccc4Cl)nn3)nc(-c3ccc(C(C)C)cc3)c2C#N)cc1`, in data set [1], the “fold change (FC)” value turned out to be 46.

Turning to `Cc1ccccc1Nc1nc(SCc2cn(Cc3ccc(Cl)cc3)nn2)nc(-c2ccccc2)c1C#N`, the “fold change (FC)” value in data set [1] amounted to 116.
